Laboratory results taken from ChEMBL document CHEMBL4138168, “Design and synthesis of novel thiobarbituric acid derivatives targeting both wild-type and BRAF-mutated melanoma cells” (Eur J Med Chem, 2018).
The source made the active and inactive calls. The calls are words filed in the database; no cut-off is given here.

What was measured:
[1] = test system: HCT-116; test: Antiproliferative activity against human HCT116 cells after 48 hrs by MTT assay; assay type: functional, cell-based; details: HCT-116, 48 h
Outline: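 3,000 cells per well, grown at 37 °C (DMEM with 10% FBS and penicillin/streptomycin; HCT116 in McCoy's 5A). Cells exposed in triplicate to 0.5–25 μM compound for 48 h. MTT (5 mg/mL PBS stock) added for 3 h, formazan dissolved in DMSO, OD read at 570 nm minus 630 nm background. IC50 from non-linear regression of two independent experiments.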

[2] = test system: UACC-903; test: Induction of apoptosis in human UACC-903 cells harboring BRAF mutant assessed as apoptotic dead cells level at 5 uM after 24 hrs by AAD dye containing caspase 3/7 activity assay (reference value: 3%); assay type: functional
[3] = test system: MCF7; test: Cytotoxicity against human MCF7 cells assessed as cell viability at 25 uM after 48 hrs by MTT assay relative to control; assay type: functional; details: MCF7, 48 h, read-out: Activity
Outline: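 MTT viability at a single 25 μM dose, 48 h, 3,000 cells/well. MCF10A normal breast epithelial cells were kept in MEGM mammary epithelial medium; the cancer lines were in DMEM with 10% FBS, 37 °C. OD at 570 nm with 630 nm background, expressed relative to control.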

[4] = test system: UACC-903; test: Induction of apoptosis in human UACC-903 cells harboring BRAF mutant assessed as […] in cleaved PARP level at 5 to 25 uM after 24 hrs by Western blot analysis; assay type: functional, cell-based
Outline: (§1)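 2 × 10^6 cells treated with the indicated concentrations for 24 h. Whole-cell lysates run on SDS-PAGE, transferred to PVDF, probed with antibodies against apoptosis/survival proteins, and detected by enhanced chemiluminescence.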

[5] = test system: UACC-903; test: Cytotoxicity against human UACC-903 cells assessed as cell viability at 25 uM after 48 hrs by MTT assay relative to control; assay type: functional, cell-based; details: UACC-903, 48 h
Outline: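 MCF10A normal breast epithelial cells were kept in MEGM mammary epithelial medium; the cancer lines were in DMEM with 10% FBS, 37 °C. OD at 570 nm with 630 nm background, expressed relative to control.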

[6] = test system: UACC-903; test: Induction of apoptosis in human UACC-903 cells harboring BRAF mutant assessed as early apoptotic cells at 25 uM after 24 hrs by Annexin V/7-AAD staining-based assay (reference value: 2.68%); assay type: functional
[7] = test system: UACC-903; test: Induction of apoptosis in human UACC-903 cells harboring BRAF mutant assessed as late apoptotic cells at 5 uM after 24 hrs by Annexin V/7-AAD staining-based assay (reference value: 1.56%); assay type: functional
[8] = test system: UACC-903; test: Induction of apoptosis in human UACC-903 cells harboring BRAF mutant assessed as late apoptotic cells at 25 uM after 24 hrs by Annexin V/7-AAD staining-based assay (reference value: 1.56%); assay type: functional
[9] = test system: CHL-1; test: Induction of apoptosis in human CHL-1 cells harboring wild type BRAF assessed as increase in dead cells at 25 uM after 24 hrs by Calcein-AM/ethidium bromide staining-based fluorescence assay (reference value: 2%); assay type: functional
[10] = test system: CHL-1; test: Induction of apoptosis in human CHL-1 cells harboring wild type BRAF assessed as decrease in Bcl-xL level at 5 to 25 uM after 24 hrs by Western blot analysis; assay type: functional, cell-based; outline: as §1
[11] = test system: CHL-1; test: Induction of apoptosis in human CHL-1 cells harboring wild type BRAF assessed as increase in dead cells at 50 uM after 24 hrs by Calcein-AM/ethidium bromide staining-based fluorescence assay (reference value: 2%); assay type: functional
[12] = test system: UACC-903; test: Induction of apoptosis in human UACC-903 cells harboring BRAF mutant assessed as decrease in survivin level at 5 to 25 uM after 24 hrs by Western blot analysis; assay type: functional, cell-based; outline: as §1
[13] = Selectivity ratio of cytotoxicity against human MCF10A cells to cytotoxicity against human MDA-MB-231 cells; assay type: toxicity, cell-based; details: MCF10A cells versus MDA-MB-231 cells

O=C1NC(=S)NC(=O)C1=C/C=C/c1cccs1
IC50 [1]: 7.7 µM
Activity [2]: 3.94%
viability at 25 µM [3]: 20 to 30%
Activity [4]: Active
IC50 [5]: 4 µM
Activity [6]: 30.28%
Activity [7]: 3.14%
Activity [8]: 40.54%
Activity [9]: 65%
Activity [10]: Active
Activity [11]: 98%
Activity [12]: Active
selectivity ratio [13]: 2

O=C1NC(=S)N(c2ccccc2)C(=O)/C1=C/C=C/c1cccs1
IC50 [1]: 2.4 µM
Activity [2]: 2.88%
viability at 25 µM [3]: 20 to 30%
Activity [4]: Active
IC50 [5]: 3.8 µM
Activity [6]: 21.04%
Activity [7]: 3.18%
Activity [8]: 44.28%
Activity [9]: 5%
Activity [10]: Active
Activity [11]: 40%
Activity [12]: Active
selectivity ratio [13]: 2
